Measurements taken from ChEMBL document CHEMBL3865841, “Photosensitizer (PS)-cyanine dye (CD) conjugates: Impact of the linkers joining the PS and CD moieties and their orientation in tumor-uptake and photodynamic therapy (PDT)” (Eur J Med Chem, 2016).
Activity calls are given as the source filed them. The rule behind the calls is not given here.

Legend:
[1] = Phototoxicity against mouse Colon 26 cells assessed as reduction in cell viability preincubated for 24 hrs with subsequent 4 J/cm2 irradiation measured after 48 hrs incubation in dark by MTT assay; format: functional, cell-based; conditions: Colon 26, light or radiation study
Procedure, shortened: (§1)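 Colon-26 (RPMI-1640, 10% FCS) or U87 (MEM, 10% FCS) cells at 5000/well were given conjugate at 0–4 µM for 24 h. Compounds were formulated in 1% Tween-80/D5W and diluted in medium. Cells were washed and refed, then irradiated at 4 J/cm², 3.2 mW/cm². Then 44 h at 37°C in the dark, MTT 4 h, DMSO, A560. EC50 at 4 J/cm². Colon-26: two independent experiments, triplicates.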

[2] = Drug uptake in mouse colon 26 cell mitochondria assessed as color overlay at 1 uM after 24 hrs in dark by mitotracker red dye-based confocal microscopic analysis; format: ADME; conditions: colon 26, 24 h
Procedure, shortened: (§2)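 Colon-26 cells held with conjugate at 1 µM, imaged 24 h later by confocal microscopy. Lysosomal dye FluoSpheres yellow green at 1/100,000 dilution of commercial stock; mitochondrial MitoTracker Red at 2.5 nM for 10 min. Overlays of the conjugate signal with each organelle dye.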

[3] = Drug uptake in human U87 cells at 1 uM after 24 hrs in dark by flow cytometry; format: ADME, cell-based; conditions: u-87mg atcc
Procedure, shortened: (§3)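 Colon-26 or U87 cells seeded at 5.0 × 10⁵ per well, 24 h, then exposed to conjugate at 1 µM in the dark at 37°C for 24 h. Cells harvested, spun cold at 10°C, resuspended in cold 2% FCS in PBS, run on a BD LSR II. Analysis used the 405 nm violet laser with 780/60, 710/50 and 660/20 nm filters.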

[4] = Drug uptake in mouse colon 26 cell lysosomes assessed as color overlay at 1 uM after 24 hrs in dark by FluoSpheres yellow green dye-based confocal microscopic analysis; format: ADME, Lysosome; conditions: colon 26, 24 h; procedure, shortened: as §2
U-87MG ATCC = test: Phototoxicity against human U87 cells xenografted in immunocompromized nude mouse assessed as increase in tumor cure incidents at 1.5 umol/kg, iv preincubated for 24 hrs subsequent irradiation at 128 J/cm2 measured after 60 days; format: functional, organism-based
Procedure, shortened: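 Athymic nude mice bore s.c. U87 tumors (2 × 10⁶ cells) of 4–5 mm. Conjugate given i.v. at 1.5 µmol/kg. At 24 h post-injection tumors got 665 nm laser light, 128 J/cm², 14 mW/cm². Mice followed daily for regrowth; cure = no palpable tumor by day 60.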

[5] = Drug uptake in human U87 cell lysosomes assessed as color overlay at 1 uM after 24 hrs in dark by FluoSpheres yellow green dye-based confocal microscopic analysis; format: ADME, Lysosome; conditions: u-87mg atcc
Procedure, shortened: (§4)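 U87 cells held with conjugate at 1 µM, imaged 24 h later by confocal microscopy. Lysosomal FluoSpheres yellow green at 1/100,000 dilution of commercial stock; MitoTracker Red 2.5 nM for 10 min. Overlays of the conjugate signal with each organelle dye.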

[6] = Phototoxicity against mouse Colon 26 cells implanted in Balb/c mouse assessed as tumor cure incidents at 1.5 umol/kg, iv preincubated for 24 hrs with subsequent irradiation at 128 J/cm2 measured after 60 days; format: functional
Procedure, shortened: (§5)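 BALB/c mice bore s.c. Colon-26 tumors (1 × 10⁶ cells, shoulder) of 4–5 mm. Conjugate given i.v. via tail vein at 0.4, 0.75, 1.5, 2.5 or 3.5 µmol/kg. At 24 h unanesthetized mice got 665 nm laser, 128 J/cm², 14 mW/cm², 1.1 cm spot. Regrowth checked daily, volume L*W²/2. Cure = no palpable tumor by day 60; euthanasia at 400 mm³.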

[7] = Phototoxicity against human U87 cells assessed as reduction in cell viability preincubated for 24 hrs with subsequent irradiation 4 J/cm2 followed by 48 hrs incubation in dark by MTT assay; format: functional, cell-based, U-87MG ATCC; conditions: U-87 MG, light or radiation study; procedure, shortened: as §1
[8] = Drug uptake in Balb/c mouse liver implanted with mouse Colon 26 cells at 0.3 umol/kg, iv after 24 hrs by reflectance spectroscopic analysis; format: ADME, organism-based; conditions: in vivo
[9] = Drug uptake in mouse Colon 26 cells at 1 uM after 24 hrs in dark by flow cytometry; format: ADME, cell-based; conditions: colon 26, 24 h; procedure, shortened: as §3
[10] = Drug uptake in human U87 cell mitochondria assessed as color overlay at 1 uM after 24 hrs in dark by mitotracker red dye-based confocal microscopic analysis; format: ADME; conditions: u-87mg atcc; procedure, shortened: as §4
[11] = Ratio of drug uptake in tumor to skin in Balb/c mouse implanted with mouse Colon 26 cells at 0.3 umol/kg, iv after 24 hrs by reflectance spectroscopic analysis; format: ADME, organism-based; conditions: in vivo
[12] = Drug uptake in immunocompromized nude mouse tumor xenografted with human U87 cells at 0.03 umol/kg, iv after 24 to 72 hrs by reflectance spectroscopic analysis; format: ADME, organism-based, Neoplasm, U-87MG ATCC; conditions: in vivo
[13] = Phototoxicity against mouse Colon 26 cells implanted in Balb/c mouse assessed as tumor cure incidents at 3.5 umol/kg, iv pretreated for 24 hrs subsequent irradiation at 128 J/cm2 measured after 60 days relative to control; format: functional; procedure, shortened: as §5
[14] = Drug uptake in mouse colon 26 cell lysosomes assessed as color overlay at 0.25 to 2 uM after 4 to 24 hrs in dark by FluoSpheres yellow green dye-based confocal microscopic analysis; format: ADME, Lysosome; conditions: colon 26, 2 µM
Procedure, shortened: (§6)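 Colon-26 cells seeded at 1.25 × 10⁵ in glass-bottom dishes, cultured 24–48 h, then given conjugate at 0.25, 0.5, 1.0 or 2.0 µM in the dark at 37°C for 4 h and 24 h. Co-stained with MitoTracker Red 2.5 nM for 10 min and FluoSpheres yellow/green 1/10,000 of a 1/10 stock for 24 h. Media replaced before Leica TCS SP2 confocal imaging; excitation 488 (lysosome), 543 (mitochondria), 633 nm (HPPH).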

Colon 26 = test: Phototoxicity against mouse Colon 26 cells implanted in Balb/c mouse assessed as increase in tumor cure incidents at 0.75 to 1.5 umol/kg, iv preincubated for 24 hrs with subsequent irradiation at 128 J/cm2 measured up to 60 days; format: functional, organism-based; procedure, shortened: as §5
[15] = Drug uptake in human U87 cell mitochondria assessed as color overlay at 0.25 to 2 uM after 4 to 24 hrs in dark by mitotracker red dye-based confocal microscopic analysis; format: ADME; conditions: u-87mg atcc
Procedure, shortened: (§7)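 U87 glioblastoma cells seeded at 1.25 × 10⁵ in glass-bottom dishes, cultured 24–48 h, then given conjugate at 0.25, 0.5, 1.0 or 2.0 µM in the dark at 37°C for 4 h and 24 h. Co-stained with MitoTracker Red 2.5 nM for 10 min and FluoSpheres yellow/green 1/10,000 of a 1/10 stock for 24 h. Confocal imaging with excitation 488, 543 and 633 nm.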

[16] = Drug uptake in human U87 cell lysosomes assessed as color overlay at 0.25 to 2 uM after 4 to 24 hrs in dark by FluoSpheres yellow green dye-based confocal microscopic analysis; format: ADME, Lysosome; conditions: u-87mg atcc; procedure, shortened: as §7
[17] = Drug uptake in mouse colon 26 cell mitochondria assessed as color overlay at 0.25 to 2 uM after 4 to 24 hrs in dark by mitotracker red dye-based confocal microscopic analysis; format: ADME; conditions: colon 26, 2 µM; procedure, shortened: as §6
Mus musculus [18] = test: Toxicity in Balb/c mouse implanted with mouse Colon 26 cells assessed as morbidity at 2.5 to 3.5 umol/kg, iv preincubated for 24 hrs subsequent irradiation at 128 J/cm2 measured up to 60 days; format: organism-based; conditions: in vivo, 1440 h
Procedure, shortened: (§8)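 BALB/c mice carried s.c. Colon-26 tumours (1 × 10⁶ cells, right posterior shoulder) grown to 4–5 mm. Conjugates were given i.v. via the tail vein at 0.4–3.5 µmol/kg. At 24 h, unanaesthetised restrained mice received 665 nm laser light on a 1.1 cm spot (128 J/cm², 14 mW/cm²). Mice were observed daily for up to 60 days for death or morbidity, which led to euthanasia.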

Mus musculus [19] = test: Toxicity in Balb/c mouse implanted with mouse Colon 26 cells assessed as mortality at 2.5 to 3.5 umol/kg, iv preincubated for 24 hrs subsequent irradiation at 128 J/cm2 measured up to 60 days; format: organism-based; conditions: in vivo, 1440 h; procedure, shortened: as §8

Compound	EC50 [1]	Drug uptake [3]	Activity (U-87MG ATCC)	Activity [6]	EC50 [7]	Drug uptake [8]	Drug uptake [9]	Ratio [11]	Activity [13]	Drug uptake [14]	Activity (Colon 26)	Drug uptake [15]	Drug uptake [16]	Drug uptake [17]	Activity (Mus musculus [18])	Activity (Mus musculus [19])	also measured
CCCCCCOC(C)c1c(C)c2cc3nc(c4c5[nH]c(cc6nc(cc1[nH]2)C(C)=C6CC)c(C)c5C(=O)C4)[C@@H](CCC(=O)NCCCCNC(=O)c1cccc(SC2=C(/C=C/C4=[N+](CCCCS(=O)(=O)[O-])c5ccc6ccccc6c5C4(C)C)CCC/C2=C\C=C2\N(CCCCS(=O)(=O)O)c4ccc5ccccc5c4C2(C)C)c1)[C@@H]3C (stereo partly specified)	180 nM	Active	Active	80%	150 nM	Active	Active	6.5									Drug uptake [2]: Active; Drug uptake [4]: Active; Drug uptake [5]: Active; Drug uptake [10]: Active; Drug uptake [12]: Active
CCCCCCOC(C)c1c(C)c2cc3nc(c4c5[nH]c(cc6nc(cc1[nH]2)C(C)=C6CC)c(C)c5C(=O)C4)[C@@H](CCC(=O)NCCCCCCNC(=O)c1ccc(SC2=C(/C=C/C4=[N+](CCCCS(=O)(=O)[O-])c5ccc6ccccc6c5C4(C)C)CCC/C2=C\C=C2\N(CCCCS(=O)(=O)O)c4ccc5ccccc5c4C2(C)C)cc1)[C@@H]3C (stereo partly specified)	720 nM		Active		590 nM	Active		2.3	70%	Active	Active	Active	Active	Active			
CCCCCCOC(C)c1c(C)c2cc3nc(c4c5[nH]c(cc6nc(cc1[nH]2)C(C)=C6CC)c(C)c5C(=O)C4)[C@@H](CCC(=O)NCCNC(=O)c1ccc(SC2=C(/C=C/C4=[N+](CCCCS(=O)(=O)[O-])c5ccc6ccccc6c5C4(C)C)CCC/C2=C\C=C2\N(CCCCS(=O)(=O)O)c4ccc5ccccc5c4C2(C)C)cc1)[C@@H]3C (stereo partly specified)	2510 nM				790 nM	Active		2		Active		Active	Active	Active	Toxic	Toxic	
CCCCCCOC(C)c1c(C)c2cc3nc(c4c5[nH]c(cc6nc(cc1[nH]2)C(C)=C6CC)c(C)c5C(=O)C4)[C@@H](CCC(=O)NCCCCCCNC(=O)c1cccc(SC2=C(/C=C/C4=[N+](CCCCS(=O)(=O)[O-])c5ccc6ccccc6c5C4(C)C)CCC/C2=C\C=C2\N(CCCCS(=O)(=O)O)c4ccc5ccccc5c4C2(C)C)c1)[C@@H]3C (stereo partly specified)	200 nM				380 nM	Active		2.5	90%	Active	Active	Active	Active	Active			
CCCCCCOC(C)c1c(C)c2cc3nc(c4c5[nH]c(cc6nc(cc1[nH]2)C(C)=C6CC)c(C)c5C(=O)C4)[C@@H](CCC(=O)NCCNC(=O)c1cccc(SC2=C(/C=C/C4=[N+](CCCCS(=O)(=O)[O-])c5ccc6ccccc6c5C4(C)C)CCC/C2=C\C=C2\N(CCCCS(=O)(=O)O)c4ccc5ccccc5c4C2(C)C)c1)[C@@H]3C (stereo partly specified)	1580 nM			80%	570 nM	Active		2.5		Active		Active	Active	Active	Toxic	Toxic	
CCCCCCOC(C)c1c(C)c2cc3nc(c4c5[nH]c(cc6nc(cc1[nH]2)C(C)=C6CC)c(C)c5C(=O)C4)[C@@H](CCC(=O)NCCCCNC(=O)c1ccc(SC2=C(/C=C/C4=[N+](CCCCS(=O)(=O)[O-])c5ccc6ccccc6c5C4(C)C)CCC/C2=C\C=C2\N(CCCCS(=O)(=O)O)c4ccc5ccccc5c4C2(C)C)cc1)[C@@H]3C (stereo partly specified)	130 nM	Active		20%	290 nM	Active	Active	10		Active		Active	Active	Active			
